For assay [1], the species on record is Homo sapiens. The experiment in a line: Selectivity ratio of IC50 for adrenergic alpha1B receptor (unknown origin) to IC50 for adrenergic alpha1D receptor (unknown origin).
The species entered for assay [2] is Homo sapiens. The experiment in a line: Selectivity ratio of IC50 for adrenergic alpha1B receptor (unknown origin) to IC50 for adrenergic alpha1A receptor (unknown origin).
The target in assay [3] is T1, Alpha-1A adrenergic receptor (Homo sapiens, UniProt P35348).
T1 sequence (P35348 whole entry): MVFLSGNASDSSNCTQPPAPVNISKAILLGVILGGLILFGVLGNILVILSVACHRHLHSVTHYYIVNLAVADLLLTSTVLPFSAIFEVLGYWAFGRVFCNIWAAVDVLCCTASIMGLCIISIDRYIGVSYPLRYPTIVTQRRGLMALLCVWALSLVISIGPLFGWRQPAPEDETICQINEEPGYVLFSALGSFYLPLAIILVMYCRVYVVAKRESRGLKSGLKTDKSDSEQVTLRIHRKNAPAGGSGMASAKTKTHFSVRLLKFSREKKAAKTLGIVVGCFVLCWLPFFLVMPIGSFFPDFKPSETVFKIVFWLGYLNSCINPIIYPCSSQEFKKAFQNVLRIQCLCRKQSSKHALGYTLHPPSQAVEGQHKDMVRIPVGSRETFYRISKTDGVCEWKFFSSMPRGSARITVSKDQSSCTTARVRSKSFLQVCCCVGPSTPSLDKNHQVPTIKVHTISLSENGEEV
Kind of assay: Antagonist activity at adrenergic alpha1A receptor (unknown origin) by firefly and renilla dual glo luciferase assay. The gist of the method: (§1)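 Firefly and Renilla luciferase activities (RLU) were read by luminometer with the Dual-Glo kit, following the manufacturer's protocol. IC50 values were derived from three independent experiments.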

In assay [4] the target is T2, Alpha-1D adrenergic receptor (Homo sapiens, UniProt P25100).
T2 sequence (P25100 whole entry): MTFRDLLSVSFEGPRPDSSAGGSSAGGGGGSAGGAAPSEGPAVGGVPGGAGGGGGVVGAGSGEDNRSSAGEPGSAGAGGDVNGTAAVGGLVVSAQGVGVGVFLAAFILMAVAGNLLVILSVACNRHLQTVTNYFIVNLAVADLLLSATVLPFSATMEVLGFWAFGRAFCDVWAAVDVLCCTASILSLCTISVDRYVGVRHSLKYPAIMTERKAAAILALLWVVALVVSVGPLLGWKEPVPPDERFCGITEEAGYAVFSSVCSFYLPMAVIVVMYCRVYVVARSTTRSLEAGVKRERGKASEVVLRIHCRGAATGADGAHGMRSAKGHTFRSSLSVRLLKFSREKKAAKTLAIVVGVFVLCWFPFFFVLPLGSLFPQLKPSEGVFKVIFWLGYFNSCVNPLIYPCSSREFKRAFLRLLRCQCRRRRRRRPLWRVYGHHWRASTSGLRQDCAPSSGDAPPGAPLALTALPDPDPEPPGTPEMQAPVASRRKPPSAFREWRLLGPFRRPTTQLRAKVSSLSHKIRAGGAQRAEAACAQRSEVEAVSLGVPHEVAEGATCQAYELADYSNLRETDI
The experiment in a line: Antagonist activity at adrenergic alpha1D receptor (unknown origin) by firefly and renilla dual glo luciferase assay. The gist of the method:
as §1

Assay [5] concerns the target T3, Alpha-1B adrenergic receptor (Homo sapiens, UniProt P35368).
T3 sequence (P35368 whole entry): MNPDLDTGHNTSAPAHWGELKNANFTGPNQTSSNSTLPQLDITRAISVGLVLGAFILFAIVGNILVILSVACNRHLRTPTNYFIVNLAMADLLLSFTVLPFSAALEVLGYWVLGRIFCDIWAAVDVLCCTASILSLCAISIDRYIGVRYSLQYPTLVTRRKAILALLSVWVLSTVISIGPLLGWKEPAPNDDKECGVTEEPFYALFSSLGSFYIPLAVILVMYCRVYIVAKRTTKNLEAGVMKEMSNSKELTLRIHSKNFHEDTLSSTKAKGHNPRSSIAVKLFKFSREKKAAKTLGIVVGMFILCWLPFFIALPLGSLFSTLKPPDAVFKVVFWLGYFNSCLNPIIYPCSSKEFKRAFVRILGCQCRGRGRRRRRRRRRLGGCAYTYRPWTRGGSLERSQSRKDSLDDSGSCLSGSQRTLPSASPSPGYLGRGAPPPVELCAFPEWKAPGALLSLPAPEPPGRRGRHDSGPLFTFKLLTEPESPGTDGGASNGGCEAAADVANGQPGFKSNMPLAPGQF
Kind of assay: Antagonist activity at adrenergic alpha1B receptor (unknown origin) by firefly and renilla dual glo luciferase assay. Put shortly:
as §1

The results in this text go back to ChEMBL document CHEMBL3739328, “Synthesis, structure-activity relationship and biological evaluation of novel arylpiperzines as α1A/1D-AR subselective antagonists for BPH” (Bioorg Med Chem, 2015).

By IC50 is commonly meant the concentration at which inhibition is half-maximal.

As to `CC(=O)c1ccc(N2CCN(CCc3ccc(CN4C(=O)c5ccccc5C4=O)cc3)CC2)cc1`, the Ratio IC50 in the assay listed under Homo sapiens [1] was 0.2; in the assay filed under Homo sapiens [2], 8.6. Further, the 50% inhibitory concentration (IC50) in assay [3] was 14.2 nM; in assay [4], 866 nM; in assay [5], 122 nM.

As to `N#Cc1ccc(N2CCN(CCc3ccc(CN4C(=O)c5ccccc5C4=O)cc3)CC2)c(F)c1`, the Ratio IC50 in the assay listed under Homo sapiens [1] was 0.04; in the assay listed under Homo sapiens [2], 0.3. The values for the IC50 in assay [3], in assay [4] and in assay [5] were 128 nM, 957 nM and 34.8 nM, respectively.

Regarding `CCOc1ccccc1N1CCN(CCc2ccc(CN3C(=O)c4ccccc4C3=O)cc2)CC1`, the Ratio IC50 in the assay listed under Homo sapiens [1] was 1.8; in the assay filed under Homo sapiens [2], 13.4. For the same compound, the 50% inhibitory concentration (IC50) in assay [3] was 32.4 nM; in assay [4] it was 240 nM; in assay [5] it was 433 nM.

With `O=C1c2ccccc2C(=O)N1Cc1ccc(CCN2CCN(c3ccc(F)cc3F)CC2)cc1`, the Ratio IC50 in the assay filed under Homo sapiens [1] is 1.6; in the assay filed under Homo sapiens [2], 8.8. Further, the IC50 in assay [3] turned out to be 89.9 nM; in assay [4], 493 nM; in assay [5] it was 787 nM.

As for `N#Cc1ccccc1N1CCN(CCc2ccc(CN3C(=O)c4ccccc4C3=O)cc2)CC1`, the values for the Ratio IC50 in the assay listed under Homo sapiens [1] and in the assay filed under Homo sapiens [2] were 10.8 and 5, respectively. In addition, the half-maximal inhibitory concentration (IC50) came to 36.1 nM in assay [3], 16.7 nM in assay [4] and 180 nM in assay [5].

For `O=C1c2ccccc2C(=O)N1Cc1ccc(CCN2CCN(c3ccc(Cl)cc3)CC2)cc1`, the Ratio IC50 in the assay filed under Homo sapiens [1] was determined as 22.6; in the assay filed under Homo sapiens [2], 1.4. Besides, the IC50 in assay [3] stood at 552 nM; in assay [4], 35.2 nM; in assay [5], 794 nM.

In the case of `O=C1c2ccccc2C(=O)N1Cc1ccc(CCN2CCN(c3ccccc3)CC2)cc1`, the Ratio IC50 amounted to 0.5 in the assay filed under Homo sapiens [1] and 5.8 in the assay listed under Homo sapiens [2]. Further, the half-maximal inhibitory concentration (IC50) in assay [3] was found to be 151 nM; in assay [4], 1760 nM; in assay [5], 875 nM.

For the compound `COc1ccc(N2CCN(CCc3ccc(CN4C(=O)c5ccccc5C4=O)cc3)CC2)cc1`, the Ratio IC50 is 0.2 in the assay listed under Homo sapiens [1] and 0.5 in the assay filed under Homo sapiens [2]. The IC50 in assay [3] came to 885 nM; in assay [4], 1860 nM; in assay [5], 406 nM.

For `O=C1c2ccccc2C(=O)N1Cc1ccc(CCN2CCN(c3ccccc3F)CC2)cc1`, the figures for the Ratio IC50 in the assay listed under Homo sapiens [1] and in the assay filed under Homo sapiens [2] were 0.2 and 19.5, respectively. Also, the figures for the IC50 in assay [3], in assay [4] and in assay [5] were 96 nM, 10600 nM and 1880 nM, respectively.

Turning to `N#Cc1ccc(N2CCN(CCc3ccc(CN4C(=O)c5ccccc5C4=O)cc3)CC2)cc1`, the figures for the Ratio IC50 in the assay listed under Homo sapiens [1] and in the assay filed under Homo sapiens [2] were 12.1 and 8.6, respectively. Further, the IC50 in assay [3] was 89.2 nM; in assay [4], 63.5 nM; in assay [5], 769 nM.

For the compound `Cc1ccccc1N1CCN(CCc2ccc(CN3C(=O)c4ccccc4C3=O)cc2)CC1`, the values for the Ratio IC50 in the assay filed under Homo sapiens [1] and in the assay listed under Homo sapiens [2] were 0.01 and 4.2, respectively. Further, the figures for the concentration for half-maximal inhibition (IC50) in assay [3], in assay [4] and in assay [5] were 228 nM, 80600 nM and 949 nM, respectively.

For `O=C1c2ccccc2C(=O)N1Cc1ccc(CCN2CCN(c3ccc(Br)cc3)CC2)cc1`, the Ratio IC50 turned out to be 0.1 in the assay filed under Homo sapiens [1] and 0.3 in the assay filed under Homo sapiens [2]. The IC50 came to 3420 nM in assay [3], 7430 nM in assay [4] and 1000 nM in assay [5].

On to `O=C1c2ccccc2C(=O)N1Cc1ccc(CCN2CCN(c3ccc(F)cc3)CC2)cc1`, for which the results for the Ratio IC50 in the assay filed under Homo sapiens [1] and in the assay filed under Homo sapiens [2] were 5.6 and 3, respectively. Also, the IC50 in assay [3] was determined as 229 nM; in assay [4], 122 nM; in assay [5], 684 nM.

Take `O=C1c2ccccc2C(=O)N1Cc1ccc(CCN2CCN(c3ccccn3)CC2)cc1`: the Ratio IC50 in the assay listed under Homo sapiens [1] was 1.1; in the assay filed under Homo sapiens [2], 0.3. For the same compound, the IC50 in assay [3] worked out at 49.6 nM; in assay [4], 11.3 nM; in assay [5] it was 12.6 nM.

As for `O=C1c2ccccc2C(=O)N1Cc1ccc(CCN2CCN(c3ccccc3Cl)CC2)cc1`, the Ratio IC50 in the assay listed under Homo sapiens [1] stood at 21.3; in the assay listed under Homo sapiens [2], 51.5. Besides, the results for the IC50 in assay [3], in assay [4] and in assay [5] were 15.2 nM, 36.6 nM and 781 nM, respectively.

For `O=C1c2ccccc2C(=O)N1Cc1ccc(CCN2CCN(c3ccc(C(F)(F)F)cc3)CC2)cc1`, the Ratio IC50 in the assay listed under Homo sapiens [1] was 1.5; in the assay listed under Homo sapiens [2], 0.3. Also, the IC50 was determined as 66.2 nM in assay [3], 12.9 nM in assay [4] and 19.7 nM in assay [5].

As for `COc1ccccc1N1CCN(CCc2ccc(CN3C(=O)c4ccccc4C3=O)cc2)CC1`, the Ratio IC50 in the assay listed under Homo sapiens [1] worked out at 0.08; in the assay filed under Homo sapiens [2], 3.3. The half-maximal inhibitory concentration (IC50) in assay [3] was found to be 30.1 nM; in assay [4], 1240 nM; in assay [5], 101 nM.

As to `Cc1ccc(N2CCN(CCc3ccc(CN4C(=O)c5ccccc5C4=O)cc3)CC2)cc1`, the Ratio IC50 in the assay listed under Homo sapiens [1] amounted to 0.08; in the assay filed under Homo sapiens [2], 14.2. Besides, the figures for the IC50 in assay [3], in assay [4] and in assay [5] were 2.03 nM, 344 nM and 28.9 nM, respectively.

As for `COc1ccccc1N1CCN(CC(O)COc2cccc3ccccc23)CC1` (stereo not drawn) [NAFTOPIDIL], the IC50 in assay [3] turned out to be 555 nM; in assay [4], 55.2 nM; in assay [5], 634 nM.

For the compound `CS(=O)(=O)c1ccccc1N1CCN(CCc2ccc(CN3C(=O)c4ccccc4C3=O)cc2)CC1`, the Ratio IC50 in the assay filed under Homo sapiens [1] was 19.8; in the assay listed under Homo sapiens [2], 4.3. Besides, the IC50 in assay [3] is 46.4 nM; in assay [4], 10.1 nM; in assay [5], 199 nM.

Consider `O=C1c2ccccc2C(=O)N1Cc1ccc(CCN2CCN(Cc3ccccc3)CC2)cc1`, for which the Ratio IC50 in the assay listed under Homo sapiens [1] worked out at 8.7; in the assay listed under Homo sapiens [2], 0.8. The concentration for half-maximal inhibition (IC50) in assay [3] was 1200 nM; in assay [4], 116 nM; in assay [5], 1010 nM.

On to `Cc1ccc(Cl)cc1N1CCN(CCc2ccc(CN3C(=O)c4ccccc4C3=O)cc2)CC1`, for which the Ratio IC50 in the assay listed under Homo sapiens [1] turned out to be 1; in the assay filed under Homo sapiens [2], 0.9. For the same compound, the concentration for half-maximal inhibition (IC50) in assay [3] is 34.5 nM; in assay [4], 31.3 nM; in assay [5] it was 31.6 nM.

On to `O=C1c2ccccc2C(=O)N1Cc1ccc(CCN2CCN(c3ccccc3C(F)(F)F)CC2)cc1`, for which the figures for the Ratio IC50 in the assay listed under Homo sapiens [1] and in the assay filed under Homo sapiens [2] were 1.5 and 0.7, respectively. In addition, the results for the IC50 in assay [3], in assay [4] and in assay [5] were 384 nM, 164 nM and 250 nM, respectively.
